High-throughput results as filed in PubChem BioAssay.
MrgX1 allo act: human MrgX1 positive allosteric modulation, primary screen. AID 588675. 0.63% of 310,000 active. Q96LB2. MrgX1-HEK293, Fluo-4 calcium flux, FDSS; hits give high values. B-score at 10 µM;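 active = plate-corrected calcium response at least 3 library SD above typical, normal starting fluorescence, not activating the receptor alone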;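 note: compound read alongside a low EC10 to EC30 dose of BAM8-22 agonist; peak minus trough fluorescence over baseline measured at the second addition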
Target sequence (Q96LB2 whole entry, looked up): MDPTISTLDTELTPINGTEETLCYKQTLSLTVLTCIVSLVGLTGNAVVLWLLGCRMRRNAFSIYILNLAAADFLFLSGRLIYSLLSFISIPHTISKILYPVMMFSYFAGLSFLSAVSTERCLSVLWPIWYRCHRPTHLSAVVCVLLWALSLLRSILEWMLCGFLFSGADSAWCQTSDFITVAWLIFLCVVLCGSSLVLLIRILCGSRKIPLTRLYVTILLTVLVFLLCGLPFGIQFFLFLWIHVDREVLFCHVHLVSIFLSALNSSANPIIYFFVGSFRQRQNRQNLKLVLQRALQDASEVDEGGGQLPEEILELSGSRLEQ
RGS4 inh: inhibitors of human RGS4 | HEK293 M3R/RGS4 inducible, Fluo-4 calcium flux; hits give high values; triggered by carbachol at its EC20 | P49798 | B-score at 10 µM | AID 463165 | 0.45% of 310,000 active;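 active = B-score, a plate-corrected calcium signal, over three deviations above library mean, with baseline fluorescence within five deviations of library mean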;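 note: RGS4 expression induced by doxycycline in cells with stable M3 receptor; B-score is computed from the integrated fluorescence ratio over baseline after carbachol; higher B-score means a larger calcium signal and so more RGS4 inhibition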
MrgX1 antagonist: human MrgX1 receptor antagonism, primary screen; Q96LB2; MRGX1-HEK293 calcium flux, Fluo-4, BAM8-22 antagonism; hits give low values; B-score at 10 µM; 1.3% of 310,000 active; AID 588676;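 active = calcium-response B-score plate-corrected more than 3 library SD below zero, starting fluorescence within 5 deviations, no agonist response on first addition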;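 note: peak minus trough fluorescence over baseline after final BAM8-22 challenge near maximal dose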
PHOSPHO1 block: inhibitors of human PHOSPHO1 phosphatase; 1.1% of 290,000 active; recombinant PHOSPHO1, absorbance phosphatase assay; AID 1565; inhibition, % at 13.3 µM; Q8TCT1; in the data active = inhibition above about 60%
MrgX1 agonist: activates human MrgX1 receptor signaling; MrgX1-HEK293 cells, Fluo-4 calcium fluorescence, agonist mode; hits give high values; 0.44% of 310,000 active; Q96LB2; B-score at 10 µM;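 active = calcium response B-score plate-corrected fluorescence ratio at least 3 library SD, with starting fluorescence B-score inside 5 SD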
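times = overnight plating, then 30 min 37 °C plus 30 min room-temperature dye loading | assay system = stable human MrgX1 HEK293 cell line | input = fifteen thousand cells per well | signal = kinetic calcium dye fluorescence, Fluo-4 NW | dosing = compound delivered in addition one of three | read-out = B-scored fluorescence response ratio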
RGS4 pot: RGS4 potentiation or activation; B-score at 10 µM; AID 463111; 0.92% of 310,000 active; HEK293 M3R/inducible RGS4, carbachol calcium flux Fluo4; hits give low values;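 active = B-score of the integrated calcium signal more than 4 SD below the library mean, with starting fluorescence not abnormally high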;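 note: negative B-score means reduced calcium response which marks RGS4 activation or potentiation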
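Detection: kinetic calcium fluorescence imaging with Fluo4-AM dye, 2 µM / Material: HEK293 cells with stable M3R and inducible RGS4 / Schedule: recording 10 s baseline at 1 Hz, 100 s post-agonist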
A number is an active result; . = inactive; / = not tested or not shown. Shown are actives, neighbours in structure and some others; about 4.5% of the full set was active somewhere.

SMILES	MrgX1 allo act	RGS4 inh	MrgX1 antagonist	PHOSPHO1 block	MrgX1 agonist	RGS4 pot
CCS(=O)(=O)C1=NSC2=NC(=O)/C(=C\c3ccc(OC(=O)c4ccco4)cc3)C(=N)N21	19	.	.	.	.	.
COc1cc(/C=N\NC(=O)c2cccnc2)ccc1OC(=O)c1ccccc1Cl	.	.	.	.	.	.
O=C(COC(=O)c1ccccc1Br)NCCC1=CCCCC1	.	.	.	.	.	.
CCc1n(CC(O)COCC2CC=CCC2)c2ccccc2[n+]1C (stereo not drawn)	.	.	.	.	.	.
Cc1cccc(-c2nnc(SCC(=O)NCc3ccc4c(c3)OCO4)n2C)c1	.	.	.	72.0	.	.
CCc1ccc2[nH]c(=O)c(C(c3nnnn3CCOC)N3CCN(c4ccccc4)CC3)cc2c1 (stereo not drawn)	.	.	.	85.6	.	.
Cc1cccc(C)c1Nc1nnc(SCC(=O)c2ccc(Br)s2)s1	.	.	.	.	.	-7.7
CCN(CC)CCCNC(=O)C1c2ccccc2Oc2ccccc21	.	.	.	.	.	-7.33
COC(=O)c1cccc(C(=O)N2CCC(CO)(CCc3ccccc3)CC2)c1	.	.	.	.	.	.
COc1ccc(C2CC(c3c(-c4ccccc4)c4cc(Cl)ccc4[nH]c3=O)=NN2S(C)(=O)=O)cc1 (stereo not drawn)	.	.	.	.	.	.
COCc1cc(C)nc(SCc2ccc(Cl)cc2)c1C#N	.	.	.	.	.	-7.6
CC(=O)Nc1cccc(-c2nc3ccccc3[nH]2)c1	.	.	.	.	.	.
CCC1C(=O)NCCN1C(=O)CCc1nnc(CCc2ccc(OC)cc2)o1 (stereo not drawn)	.	.	-5.68	.	.	.
O=C(CSc1nccn1-c1ccccc1)NCc1ccc(F)cc1	.	.	.	.	.	.
C[C@H](Nc1ncnc2sc3c(c12)CCC3)C(=O)O	.	.	.	66	.	.
COc1ccc(NC(=O)/C=C/c2ccccc2)c([N+](=O)[O-])c1	.	.	-7.1	.	.	.
COc1ccc(CCNc2ccc([N+](=O)[O-])cn2)cc1	.	.	.	.	.	.
N#Cc1cc2c(nc1SCc1ccc(Cl)cc1)CCCC2	.	.	.	.	.	-7
CC1S/C(=N/N=C/c2ccco2)N(Cc2ccccc2)C1=O (stereo not drawn)	8	.	.	.	.	.
c1ccc2c(c1)nc(N1CCOCC1)c1ccccc12	.	.	.	.	.	.
Cc1nnsc1S(=O)c1ccc(Cl)cc1 (stereo not drawn)	.	.	.	.	.	.
COC(=O)c1sc(NC(=O)C(C)C)c(C(=O)OC)c1C	.	.	.	.	.	.
Cc1cccc(Cl)c1OCCCN1CCOCC1	.	.	.	.	.	.
COc1ccc(CN(N=O)C2CC(=O)N(c3ccc(OC)cc3)C2=O)cc1 (stereo not drawn)	.	.	.	.	.	-10.3
CCOc1ccc(N(C)c2ccc(/C=C3/SC(=S)NC3=O)cc2)cc1	.	.	.	.	35	.
SMILES	MrgX1 allo act	RGS4 inh	MrgX1 antagonist	PHOSPHO1 block	MrgX1 agonist	RGS4 pot
O=C(c1ccc(Cl)cc1)c1ccc(OCC(=O)N2CCOCC2)cc1	.	.	.	/	.	.
C=CCn1c(C)cc(-c2csc(N)n2)c1C	.	.	.	97.9	.	.
CCOC(=O)C1CCN(C(=O)C2CCN(c3nc4ccc(OC)cc4s3)CC2)CC1	.	.	-5.47	.	.	.
COc1cc(/C=C2/C(=N)N3C(=NC2=O)SN=C3S(C)(=O)=O)ccc1OS(=O)(=O)c1ccccc1	28	.	.	.	.	.
CCC1S/C(=N/N=C/c2ccco2)N(Cc2ccccc2C)C1=O (stereo not drawn)	.	.	.	.	.	.
Nc1ccn(-c2ncc(C(F)(F)F)cc2Cl)c(=O)n1	.	.	.	.	.	.
CS(=O)(=O)N(CC(=O)Nc1ccc(S(=O)(=O)N2CCCC2)cc1)c1ccccc1F	.	.	.	.	.	.
